Measured values as given in ChEMBL document CHEMBL1777751, “Virtual screening and further development of novel ALK inhibitors” (Bioorg Med Chem, 2011).
pIC50: −log10 of the molar value. Values belong to the compound of their own block, whether it stands above or below them.

Legend:
[1] = target: T1, ALK tyrosine kinase receptor (Homo sapiens, UniProt Q9UM73); test: Inhibition of ALK using FL-Peptide 13, 5-FAM-KKSRGDYMTMQIG-CONH2 substrate after 60 mins by mobility shift assay
Target sequence in this assay (Q9UM73 whole entry): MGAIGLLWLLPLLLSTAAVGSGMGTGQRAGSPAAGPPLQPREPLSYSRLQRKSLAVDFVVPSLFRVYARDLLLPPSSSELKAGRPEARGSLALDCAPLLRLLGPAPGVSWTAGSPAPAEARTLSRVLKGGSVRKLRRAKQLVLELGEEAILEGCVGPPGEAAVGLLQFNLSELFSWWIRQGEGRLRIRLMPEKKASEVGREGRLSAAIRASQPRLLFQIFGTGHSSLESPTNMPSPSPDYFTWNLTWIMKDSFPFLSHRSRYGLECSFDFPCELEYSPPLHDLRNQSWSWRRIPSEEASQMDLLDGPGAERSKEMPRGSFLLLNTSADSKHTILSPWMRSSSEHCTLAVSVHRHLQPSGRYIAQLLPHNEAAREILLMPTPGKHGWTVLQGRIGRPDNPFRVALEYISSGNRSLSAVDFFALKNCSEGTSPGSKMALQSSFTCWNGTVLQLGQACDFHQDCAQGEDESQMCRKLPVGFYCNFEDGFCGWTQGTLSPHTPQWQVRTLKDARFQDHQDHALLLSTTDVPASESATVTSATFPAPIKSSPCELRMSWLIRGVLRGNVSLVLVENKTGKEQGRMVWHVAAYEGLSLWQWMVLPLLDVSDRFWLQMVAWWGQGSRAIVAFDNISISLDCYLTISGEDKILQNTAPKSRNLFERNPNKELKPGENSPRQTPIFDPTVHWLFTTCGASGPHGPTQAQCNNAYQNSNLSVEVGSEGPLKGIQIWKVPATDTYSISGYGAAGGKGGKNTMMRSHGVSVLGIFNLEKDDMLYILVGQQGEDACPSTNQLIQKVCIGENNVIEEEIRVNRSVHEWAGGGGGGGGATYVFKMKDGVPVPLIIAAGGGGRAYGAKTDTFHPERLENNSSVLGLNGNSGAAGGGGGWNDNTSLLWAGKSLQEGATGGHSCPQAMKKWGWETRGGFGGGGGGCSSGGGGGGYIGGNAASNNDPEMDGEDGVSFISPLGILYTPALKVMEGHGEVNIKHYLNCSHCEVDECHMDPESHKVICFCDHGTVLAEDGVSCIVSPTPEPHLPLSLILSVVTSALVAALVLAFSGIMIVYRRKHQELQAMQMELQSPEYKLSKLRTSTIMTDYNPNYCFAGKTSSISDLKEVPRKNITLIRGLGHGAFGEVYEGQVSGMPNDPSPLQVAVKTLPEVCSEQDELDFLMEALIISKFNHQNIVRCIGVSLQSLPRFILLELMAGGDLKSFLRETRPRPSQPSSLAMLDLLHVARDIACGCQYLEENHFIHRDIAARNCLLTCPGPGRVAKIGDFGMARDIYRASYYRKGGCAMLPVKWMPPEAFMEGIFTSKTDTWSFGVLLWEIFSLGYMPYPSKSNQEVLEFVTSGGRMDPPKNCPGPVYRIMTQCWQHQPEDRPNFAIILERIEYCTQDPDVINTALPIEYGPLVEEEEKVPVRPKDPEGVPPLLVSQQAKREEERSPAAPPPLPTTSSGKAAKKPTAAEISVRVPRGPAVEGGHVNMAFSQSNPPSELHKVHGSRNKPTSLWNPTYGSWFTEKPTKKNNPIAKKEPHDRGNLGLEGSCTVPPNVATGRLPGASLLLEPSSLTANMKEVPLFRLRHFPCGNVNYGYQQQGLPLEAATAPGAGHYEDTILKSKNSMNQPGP

[2] = target: T1, ALK tyrosine kinase receptor; test: Inhibition of ALK using FL-Peptide 13, 5-FAM-KKSRGDYMTMQIG-CONH2 substrate at 10 uM after 60 mins by mobility shift assay
Summary of the method: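 Recombinant ALK at 42 ng/mL, with 1.5 µM fluorescent peptide substrate and ATP. Buffer: 50 mM Hepes pH 7.4, 10 mM MgCl2, 1 mM DTT, 1% protease and 1% phosphatase inhibitor cocktails, 0.01% Brij-35. Compound was added in 5% DMSO. Incubated 60 min at room temperature, then read by mobility shift.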
Target sequence in this assay (Q9UM73 19-1620 limits assumed): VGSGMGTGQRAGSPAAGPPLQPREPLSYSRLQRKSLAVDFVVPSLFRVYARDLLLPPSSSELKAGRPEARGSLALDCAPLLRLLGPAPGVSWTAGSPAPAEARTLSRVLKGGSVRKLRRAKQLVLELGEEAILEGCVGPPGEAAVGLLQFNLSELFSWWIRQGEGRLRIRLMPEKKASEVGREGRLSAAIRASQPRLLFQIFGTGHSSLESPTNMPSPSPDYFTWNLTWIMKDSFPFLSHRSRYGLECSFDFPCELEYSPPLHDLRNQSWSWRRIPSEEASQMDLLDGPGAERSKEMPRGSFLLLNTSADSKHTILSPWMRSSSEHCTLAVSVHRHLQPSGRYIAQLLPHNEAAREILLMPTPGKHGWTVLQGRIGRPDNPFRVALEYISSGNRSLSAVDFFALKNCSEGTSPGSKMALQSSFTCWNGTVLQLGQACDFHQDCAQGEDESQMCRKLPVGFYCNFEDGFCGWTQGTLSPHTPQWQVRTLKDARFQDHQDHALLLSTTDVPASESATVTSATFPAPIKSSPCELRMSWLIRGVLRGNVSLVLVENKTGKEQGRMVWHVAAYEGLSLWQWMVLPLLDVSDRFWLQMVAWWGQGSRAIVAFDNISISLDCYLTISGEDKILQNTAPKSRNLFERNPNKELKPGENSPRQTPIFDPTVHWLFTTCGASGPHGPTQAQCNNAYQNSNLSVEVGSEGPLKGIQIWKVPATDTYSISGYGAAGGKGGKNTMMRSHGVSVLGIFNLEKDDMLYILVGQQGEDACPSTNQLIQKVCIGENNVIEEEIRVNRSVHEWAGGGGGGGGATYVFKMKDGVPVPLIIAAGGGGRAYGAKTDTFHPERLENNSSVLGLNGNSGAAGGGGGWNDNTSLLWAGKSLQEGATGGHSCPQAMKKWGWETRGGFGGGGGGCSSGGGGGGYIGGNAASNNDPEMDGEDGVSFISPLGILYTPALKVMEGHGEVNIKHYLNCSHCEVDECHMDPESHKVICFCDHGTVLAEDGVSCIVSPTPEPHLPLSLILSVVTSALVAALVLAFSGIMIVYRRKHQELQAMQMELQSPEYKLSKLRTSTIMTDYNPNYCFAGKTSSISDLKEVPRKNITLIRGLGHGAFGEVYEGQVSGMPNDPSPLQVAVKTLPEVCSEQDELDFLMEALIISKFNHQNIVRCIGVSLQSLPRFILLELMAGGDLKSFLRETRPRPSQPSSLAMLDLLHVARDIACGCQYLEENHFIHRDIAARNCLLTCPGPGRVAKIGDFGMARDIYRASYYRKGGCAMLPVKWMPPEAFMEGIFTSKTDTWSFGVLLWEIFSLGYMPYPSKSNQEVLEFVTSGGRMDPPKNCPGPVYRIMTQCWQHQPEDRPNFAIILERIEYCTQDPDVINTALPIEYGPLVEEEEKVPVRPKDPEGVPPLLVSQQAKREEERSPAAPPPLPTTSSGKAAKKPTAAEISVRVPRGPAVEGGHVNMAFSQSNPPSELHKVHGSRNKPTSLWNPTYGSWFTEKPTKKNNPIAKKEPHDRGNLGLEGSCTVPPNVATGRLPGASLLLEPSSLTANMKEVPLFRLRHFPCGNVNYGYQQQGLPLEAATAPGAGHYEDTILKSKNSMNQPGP

[3] = target: T1, ALK tyrosine kinase receptor; test: Inhibition of ALK at 4 uM by mobility shift assay
Summary of the method: (§1)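 Tyrosine kinase panel run by a contract lab. Each enzyme was incubated with 1 mM ATP and 1 µM of its appropriate peptide substrate, and the product was then read by mobility shift.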
Target sequence in this assay (Q9UM73 19-1620 limits assumed): as above

[4] = target: T1, ALK tyrosine kinase receptor; test: Inhibition of EML4-ALK at 4 uM by mobility shift assay; summary of the method: as §1
Target sequence in this assay (Q9UM73 19-1620 limits assumed): as above

[5] = Inhibition of NPM1/ALK at 4 uM by mobility shift assay; summary of the method: as §1
[6] = target: Tyrosine-protein kinase ABL1 (Homo sapiens) (UniProt P00519); test: Inhibition of ABL at 4 uM by mobility shift assay; summary of the method: as §1
[7] = target: Tyrosine-protein kinase CSK (Homo sapiens) (UniProt P41240); test: Inhibition of CSK at 4 uM by mobility shift assay; summary of the method: as §1
[8] = target: Epidermal growth factor receptor (Homo sapiens) (UniProt P00533); test: Inhibition of EGFR at 4 uM by mobility shift assay; summary of the method: as §1
[9] = target: Ephrin type-A receptor 2 (Homo sapiens) (UniProt P29317); test: Inhibition of EPHA2 at 4 uM by mobility shift assay; summary of the method: as §1
[10] = target: Fibroblast growth factor receptor 1 (Homo sapiens) (UniProt P11362); test: Inhibition of FGFR1 at 4 uM by mobility shift assay; summary of the method: as §1
[11] = target: Receptor-type tyrosine-protein kinase FLT3 (Homo sapiens) (UniProt P36888); test: Inhibition of FLT3 at 4 uM by mobility shift assay; summary of the method: as §1
[12] = target: Insulin-like growth factor 1 receptor (Homo sapiens) (UniProt P08069); test: Inhibition of IGF-1R at 4 uM by mobility shift assay; summary of the method: as §1
[13] = target: Insulin receptor (Homo sapiens) (UniProt P06213); test: Inhibition of INSR at 4 uM by mobility shift assay; summary of the method: as §1
[14] = target: Tyrosine-protein kinase ITK/TSK (Homo sapiens) (UniProt Q08881); test: Inhibition of ITK at 4 uM by mobility shift assay; summary of the method: as §1
[15] = target: Tyrosine-protein kinase JAK3 (Homo sapiens) (UniProt P52333); test: Inhibition of JAK3 at 4 uM by mobility shift assay; summary of the method: as §1
[16] = target: Vascular endothelial growth factor receptor 2 (Homo sapiens) (UniProt P35968); test: Inhibition of KDR at 4 uM by mobility shift assay; summary of the method: as §1
[17] = target: Tyrosine-protein kinase Lck (Homo sapiens) (UniProt P06239); test: Inhibition of LCK at 4 uM by mobility shift assay; summary of the method: as §1
[18] = target: Hepatocyte growth factor receptor (Homo sapiens) (UniProt P08581); test: Inhibition of MET at 4 uM by mobility shift assay; summary of the method: as §1
[19] = target: Platelet-derived growth factor receptor alpha (Homo sapiens) (UniProt P16234); test: Inhibition of PDGFRa at 4 uM by mobility shift assay; summary of the method: as §1
[20] = target: Proto-oncogene tyrosine-protein kinase Src (Homo sapiens) (UniProt P12931); test: Inhibition of SRC at 4 uM by mobility shift assay; summary of the method: as §1
Chain of Proto-oncogene tyrosine-protein kinase Src (Homo sapiens) (P12931 2-536 limits assumed): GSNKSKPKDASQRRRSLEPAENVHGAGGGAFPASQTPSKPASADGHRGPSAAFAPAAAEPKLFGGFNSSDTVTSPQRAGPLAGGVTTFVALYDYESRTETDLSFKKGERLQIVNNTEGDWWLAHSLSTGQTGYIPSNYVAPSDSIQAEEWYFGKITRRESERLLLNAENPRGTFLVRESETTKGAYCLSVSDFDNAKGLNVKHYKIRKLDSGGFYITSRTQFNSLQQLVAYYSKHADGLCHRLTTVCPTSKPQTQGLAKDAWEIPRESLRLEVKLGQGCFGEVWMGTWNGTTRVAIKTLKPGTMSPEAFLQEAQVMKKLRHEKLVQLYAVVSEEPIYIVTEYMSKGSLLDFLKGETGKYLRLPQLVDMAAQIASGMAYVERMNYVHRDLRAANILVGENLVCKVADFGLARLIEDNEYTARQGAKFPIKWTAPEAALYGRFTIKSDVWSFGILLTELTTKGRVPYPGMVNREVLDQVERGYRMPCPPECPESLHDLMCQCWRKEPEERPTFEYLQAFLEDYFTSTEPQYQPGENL

[21] = target: Tyrosine-protein kinase SYK (Homo sapiens) (UniProt P43405); test: Inhibition of SYK at 4 uM by mobility shift assay; summary of the method: as §1
[22] = target: Angiopoietin-1 receptor (Homo sapiens) (UniProt Q02763); test: Inhibition of TIE2 at 4 uM by mobility shift assay; summary of the method: as §1
[23] = target: High affinity nerve growth factor receptor (Homo sapiens) (UniProt P04629); test: Inhibition of TRKA at 4 uM by mobility shift assay; summary of the method: as §1
[24] = target: Tyrosine-protein kinase receptor TYRO3 (Homo sapiens) (UniProt Q06418); test: Inhibition of TYRO3 at 4 uM by mobility shift assay; summary of the method: as §1
Chain of Tyrosine-protein kinase receptor TYRO3 (Homo sapiens) (Q06418 whole entry): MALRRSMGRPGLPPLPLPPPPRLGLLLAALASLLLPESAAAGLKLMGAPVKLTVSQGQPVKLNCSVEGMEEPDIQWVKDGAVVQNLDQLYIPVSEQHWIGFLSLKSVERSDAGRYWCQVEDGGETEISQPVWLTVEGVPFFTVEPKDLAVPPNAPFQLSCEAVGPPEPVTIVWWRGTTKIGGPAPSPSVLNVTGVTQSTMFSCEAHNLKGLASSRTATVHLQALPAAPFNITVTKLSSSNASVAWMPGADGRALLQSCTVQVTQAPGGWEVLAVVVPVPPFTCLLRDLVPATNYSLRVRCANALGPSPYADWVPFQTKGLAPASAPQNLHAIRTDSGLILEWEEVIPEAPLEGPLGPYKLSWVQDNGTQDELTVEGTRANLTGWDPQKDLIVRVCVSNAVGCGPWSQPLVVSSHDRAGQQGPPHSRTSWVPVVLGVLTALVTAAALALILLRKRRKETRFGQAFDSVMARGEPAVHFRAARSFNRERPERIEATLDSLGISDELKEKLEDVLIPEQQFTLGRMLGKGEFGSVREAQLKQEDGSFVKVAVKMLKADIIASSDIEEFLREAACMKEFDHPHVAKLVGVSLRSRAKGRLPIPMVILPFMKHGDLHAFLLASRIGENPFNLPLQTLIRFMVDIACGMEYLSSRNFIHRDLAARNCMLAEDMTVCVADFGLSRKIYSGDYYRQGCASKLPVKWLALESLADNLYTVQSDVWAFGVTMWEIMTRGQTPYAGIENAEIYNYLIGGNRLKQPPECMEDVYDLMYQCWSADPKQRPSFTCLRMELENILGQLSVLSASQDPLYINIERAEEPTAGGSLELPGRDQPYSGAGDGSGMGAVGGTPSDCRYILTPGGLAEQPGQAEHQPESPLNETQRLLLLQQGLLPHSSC

[25] = target: Protein-tyrosine kinase 2-beta (Homo sapiens) (UniProt Q14289); test: Inhibition of PYK2 at 4 uM by mobility shift assay; summary of the method: as §1
[26] = target: Ephrin type-B receptor 4 (Homo sapiens) (UniProt P54760); test: Inhibition of EPHB4 at 4 uM by mobility shift assay

SMILES: Oc1ccc(Nc2nc(-c3ccccc3O)nc3ccccc23)cc1
pIC50 [1]: 5.37

SMILES: Oc1ccccc1-c1nc(Nc2ccc(Cl)cc2)c2ccccc2n1
pIC50 [1]: 5.19

SMILES: Oc1ccc(-n2cccc2)cc1C(O)O
inhibition [2]: > 50%

SMILES: CCOC(=O)c1ccc(Nc2nc(Nc3ccc(Cl)cc3)c3nccnc3n2)cc1
pIC50 [1]: 5.46

SMILES: NC(Cc1cc(O)c(O)cc1O)C(O)O (stereo not given)
inhibition [2]: > 50%

SMILES: COc1cc(N2CCCC2)ccc1/C=C1\C(=O)NC(=O)N(c2cccnc2)C1=O
inhibition [2]: > 50%

SMILES: Cc1[nH]c(/C=C2\C(=O)Nc3ccc(F)cc32)c(C)c1C(=O)O
pIC50 [1]: 6.04

SMILES: Cc1[nH]c(/C=C2\C(=O)Nc3ccccc32)c(C)c1-c1cccc(NCCN)c1
pIC50 [1]: 6.22

SMILES: Cc1ccc(NC2=NC(=O)/C(=C3\C(=O)Nc4ccccc43)S2)cc1
pIC50 [1]: 5.43

SMILES: Oc1c2ccccc2c2c3c(cccc13)N=N2
inhibition [2]: > 50%

SMILES: COc1cc(-c2nc3cc(C)ccn3c2/N=C/c2cc(Cl)ccc2O)ccc1O
pIC50 [1]: 5.62

SMILES: Cc1cc(-c2ccc(NCCN)cc2)c(/C=C2\C(=O)Nc3ccccc32)[nH]1
pIC50 [1]: 6.83

SMILES: CC(=O)COc1ccc2c(c1)O/C(=C\c1ccc([N+](=O)[O-])cc1)C2=O
inhibition [2]: > 50%

SMILES: Cc1[nH]c(/C=C2\C(=O)Nc3ccccc32)c(C)c1-c1ccc(NCCN)cc1
pIC50 [1]: 6.38

SMILES: O=C(OCc1cc(=O)oc2cc(O)c(O)cc12)c1cc2ccccc2cc1O
inhibition [2]: > 50%

SMILES: Cc1cc(-c2cccc(N)c2)c(/C=C2\C(=O)Nc3ccccc32)[nH]1
pIC50 [1]: 7.21
inhibition [3]: 97.6%
inhibition [4]: 98.7%
inhibition [5]: 93.8%
inhibition [6]: 5.1%
inhibition [7]: -6.5%
inhibition [8]: -2.3%
inhibition [9]: 4.9%
inhibition [10]: 62.7%
inhibition [11]: 98.1%
inhibition [12]: 91.2%
inhibition [13]: 97.2%
inhibition [14]: 34.2%
inhibition [15]: 9%
inhibition [16]: 81.7%
inhibition [17]: 69.8%
inhibition [18]: 12.7%
inhibition [19]: 56.6%
inhibition [20]: 39%
inhibition [21]: 58.5%
inhibition [22]: 14%
inhibition [23]: 99.4%
inhibition [24]: 100%
inhibition [25]: 86.5%
inhibition [26]: 5.1%

SMILES: COc1c(OCCN2CCCCC2)cc(F)c2c(-c3ccc(O)c(Cl)c3)nc3[nH]nc(C)c3c12
pIC50 [1]: ≥ 7.00

SMILES: O=C1Nc2ccccc2/C1=C/c1c[nH]nc1-c1cccs1
inhibition [2]: > 50%

SMILES: O=[N+]([O-])c1ccc2ncnc(Nc3ccc(O)cc3)c2c1
pIC50 [1]: 5.06

SMILES: Oc1ccc(Nc2ncnc3ccc(Br)cc23)cc1
pIC50 [1]: 5.55
inhibition [2]: > 50%

SMILES: Oc1ccc(C2Oc3cc(O)cc(O)c3CC2O)cc1 (stereo not given)
inhibition [2]: > 50%

SMILES: Cc1cc(-c2ccc(N)cc2)c(/C=C2\C(=O)Nc3ccc(N)cc32)[nH]1
pIC50 [1]: 7.17

SMILES: CCc1nc(/C=C2\C(=O)Nc3ccccc32)c[nH]1
inhibition [2]: > 50%

SMILES: CC1CN(Cc2c(-c3cccs3)[nH]c3ncccc23)CC(C)O1 (stereo not given)
pIC50 [1]: 5.03

Other lines, results leading:

inhibition [2]: > 50%
SMILES: O=C1c2c(cc(O)c(O)c2O)CCCC1O (stereo not given)

inhibition [2]: > 50%
SMILES: Oc1cc(C(O)O)c2cc(Oc3ccc4nc(O)cc(C(O)O)c4c3)ccc2n1

pIC50 [1]: 7.29
SMILES: Cc1cc(-c2cccc(N)c2)c(/C=C2\C(=O)Nc3ccc(N)cc32)[nH]1

pIC50 [1]: ≥ 7.00
SMILES: COc1cc2c(-c3ccc(O)cc3)nc3[nH]nc(C)c3c2cc1OC

pIC50 [1]: 6.43
SMILES: Cc1cc(-c2ccc(N)cc2)c(/C=C2\C(=O)Nc3ccccc32)[nH]1

pIC50 [1]: 5.86
SMILES: CCc1nc(C)c(/C=C2\C(=O)Nc3ccccc32)[nH]1

pIC50 [1]: 7.05
SMILES: Cc1cc(-c2cccc(NCCN)c2)c(/C=C2\C(=O)Nc3ccccc32)[nH]1

pIC50 [1]: 6.07
SMILES: CN(C)S(=O)(=O)c1ccc2c(c1)/C(=C/c1cc3c([nH]1)CCCC3)C(=O)N2

pIC50 [1]: 5.76
SMILES: O=C1Nc2ccccc2/C1=C/c1c[nH]nc1-c1ccccc1

pIC50 [1]: 5.62
SMILES: COc1cc2ncnc(Nc3ccc(O)cc3)c2cc1OC [WHI-P131]

inhibition [2]: > 50%
SMILES: Cn1cc(/C=C2\C(=O)Nc3ccccc32)c2ccccc21
